B1: tRNA (parent)
chain: GUUCCGUUGGCGUAAUGGUAACGCGUCUCCCUCCUAAGGAGAAGACUGCGGGUUCGAGUCCCGUACGGAACG

Fewer inactive variants are shown than the library holds. Some results are limits rather than exact numbers.

The data set covers variants of B1. As to the kind of experiment: yeast fitness relative to wild type (ratio to wild type); higher = fitter; tRNA-Arg(CCU), competitive growth, 37 C, YPD. Put shortly:
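Variants of the tRNA-Arg(CCU) gene were chemically synthesised with a 3% per-site mutation rate across 69 sites and placed at the native genomic locus in Saccharomyces cerevisiae. Six parallel replicates of the pooled strains were competed in YPD at 37°C for 24 hours, and gene amplicons from the start and end populations were read by 100-nucleotide paired-end sequencing. Darwinian fitness relative to wild type was derived from changes in genotype frequencies. Genotypes required ≥ 100 starting reads, and estimates < 0.5 were set to 0.5.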
On to GUUCCGUUGGCGAAAUGGUAACGCGUCUGCCUCCUAAGGAGAGGACUGCGGGUUCGAGUCCCGUACAGAACG, for which the yeast fitness was no more than 0.5.

For the variant GUUCCGUUGGCGAAAUGGUAACGCGUGUCCCUCCUAAGGAGAAGACUGCGGGUUCGAGCCCCGUACGGAACG, the yeast fitness is no more than 0.5.

Consider GUUCCGUUGGCGAAAUGGUAACGCGUCUCCCUCCUAAGGAGAUGACUGCAGGUGCGAGUCCCGUACGCAACG, for which the yeast fitness is no more than 0.5.

Regarding GUUCCGUUGGCGAAAUGGUAACGCGUCUCCCUCCUAAGGAGAAGACUGCGGGUUUGAGUCCCGUACGGCACG, the yeast fitness stood at 0.599.

Regarding GUUCCGUUGGCGAAAUGGUAACGCGUCUCCUUCCUAAGGAGAAGAAUGCGGGUUCGAGUCCCGUACGGAACG, the yeast fitness came out at 0.665.

In the case of GUUCCGUUGGCGAAAUGGUAACGCGUGUCCCUCCUAAGGAGUAGACUGCGGGUUCGAGUCCCGUACGGAACG, the yeast fitness turned out to be 0.671.

In the case of GUUCCGUUGGCGAAAUGGUAACGCGUCUCCUUCCUAAGGUGAAGACUGCGGGUUCGAGUCCCGUACGGAACG, the yeast fitness came to 1.04.

With GUUCCGUUGGCGAAAUGGUAAUGCGUCUCCCUCCUAGGGAGAAGACUGCGGGUUCGAGUCCCGUACGGAACG, the yeast fitness amounted to 0.533.

In the case of GUUCCGUUGGCGAAAUGGUAAGGCGUCUCCGUCCUAAGGAGAAGACUGCGGGUUCGAGUCACGUACGGAACG, the yeast fitness stood at 0.512.

Turning to GUUCCGUUGGCGAAAUGGUAACGUGUCUCCCUCCUAAGGAGAAGACUGCGGGUUCGAGCCCCGUACAGAACG, the yeast fitness is no more than 0.5.

As to GUUCCGUUGGCGAAAUGGUAACGCGUAUCCCUCCUCAGGAGUAGACUGCGGGUUCGAGUCCCGGACGGAACG, the yeast fitness is no more than 0.5.

As for GUUCCGUUGGCGAAAUGGUAACGGGUCACUGUCCUAAGGACAAGACUGCGGGUUCACGUCCCGUACGGAACG, the yeast fitness is no more than 0.5.

For the variant GUUCCGUUGGCGAAAUGGUAACGCGUCUCCCUCCUAAGGAGAAGACUGUGGGUUCGAGUCCCGUCCGGAACG, the yeast fitness worked out at 0.624.

Regarding GUUCCGUUGGCGAAAUGGUAACGCGUCUCCCUCCUAAGGAGAAGACUGUGGGUCCGAGUCCUGUACGCAACG, the yeast fitness is no more than 0.5.

Consider GUUCCGUUGGCGAAAUGGUAACGCGUCUCCCUCCUAAGGAGAGGGCUGCCGGUUCGAGUACCGUACGGCACG, for which the yeast fitness amounted to 0.534.

With GUUCCGUUGGCGAAAUGGUAACGCGUCUCCCUCUUGAGGAGAAGACUGCGGGUUCGAGUCCCGUACGGAACG, the yeast fitness was no more than 0.5.

For GUUCCGUUGGCGAAAUGGUAACGCGUAUCCCUCCUGAGGAGCAGACUGCGGGUUCGAGUCCCGUACGGAACG, the yeast fitness is no more than 0.5.

Regarding GUUCCGUUGGCGAAAUGGUAACGCGUCUCCCUCGUAAGGAGAAGACUGCAGGUUCGAGUGUCGUACGGAACG, the yeast fitness was no more than 0.5.

As to GUUCCGUUGGCGAAAUGGUAACGUGUCUCCCUCCUAAGGAGAAGACUGCGGGUUGGAGUCCCGUACGGAACG, the yeast fitness was found to be 0.537.

Take GUUCCGUUGGCGAAAUGGUAACGCGUCUCCCUCCUAAGGAGAAGACUGCGGGUUCGUGUCCCGGGCGGAACG: the yeast fitness is no more than 0.5.

Consider GUUCCGUUGGCGAAAUGGUAACGGAUCUCCUUCCUAAGGAGAAGACUGCGGGUUCGAGUCCCGUACGGAACG, for which the yeast fitness was no more than 0.5.

Take GUUCCGUUGGCGAAAUGGUAACGCGUCUCCCUCCUAAGGAGAAGUCUGCGGGUUCGAGUCCCGUACGGAACG: the yeast fitness came out at 1.

Turning to GUUCCGUUGGCGAAAUGGUAACGCGUCUCCCUGCUAGGGAGAAGACUGCGGGUUCGAGUCCCGUACGGAACG, the yeast fitness is no more than 0.5.

GUUCCGUUGGCGAAAUGGUAACGCGUCUCCCUCCUAAGGAGAAGACUGCGGGUUCGUGUCCCGUACGGAACG: the yeast fitness stood at 0.681.

With GUUCCGUUGGCGAAAUGGUAACGCGUCUCUCUCCUAAGGAGAAGCCUGCGGGUUCGAGUCCCGUACGGAACG, the yeast fitness stood at 0.611.

As for GUUCCGUUGGCGAAAUGGUAACGCGUUUCCUUCCUAAGGAGAAGACUGCGGGUUCGAGUCCCGUACGGAACG, the yeast fitness is 0.673.

Take GUUCCGUUGGCGAAAUGGUAACGAGUCUCACUCCUAAGGAGAAGACUGCGGGUUCGAGUCCCGUACGGAACG: the yeast fitness is 0.605.

Turning to GUUCCGUUGGCGAAAUGGUAAAGCGUCUCCCUCCUUAGGAGAAGACUGCGGGUUCGAGUCCCGUGCGGAACG, the yeast fitness was no more than 0.5.

Take GUUCCGUUGGCGAAAUGGUAACGCGUCUCCCUCCUAAGGAGAAGAUUGCGGGUUCGAGUCCCGCACGGUACG: the yeast fitness is no more than 0.5.

With GUUCCGUUGGCGAAAUGGUAACGCGUUUCCCUCCUAAGGAGAAGACUGCGGGUUCGAGUCCCGUACGGAUCG, the yeast fitness was determined as 0.867.

On to GUUCCGUUGGCGAAAUGGUAAUGCGUCUCCCUCCUAAGGAGAAGACUGCGGGUUCGAGUCCCGUAUGGAACG, for which the yeast fitness was determined as 0.534.

As to GUUCCGUUGGCGAAAUGGUAAGGCCUUUCGCUCCUAAGGAGAAGACUGCGGGUUCGAGUCCCGUACGGAACG, the yeast fitness was no more than 0.5.

Regarding GUUCCGUUGGCGAAAUGGUAACGCGUCUCCUUCCUAAGGAGAAGACUGUGGGUUCGAGUCCCGUAAAGAACG, the yeast fitness is no more than 0.5.

For the variant GUUCCGUUGGCGAAAUGGUAAGGCGUCUCCCCCCUAAGGAGCAGACUCCGGGUUGGAGUCCCAUACGCAACG, the yeast fitness is no more than 0.5.

GUUCCGUUGGCGAAAUGGUAACGUGUCUCCCUCCAAAGGAGACGACUGCCGGUUCGAGUCCCGUACGGAACG: the yeast fitness was no more than 0.5.

For the variant GUUCCGUUGGCGAAAUGGUAACGCGUUUCCCUCCUAAGGAGAAGACUGCGGGUUCGAGUCCCGUACGGUACG, the yeast fitness was 0.864.

For the variant GUUCCGUUGGCGAAAUGGUAACGCGUCUCCCUACUUAGGAGAAGACUGCGGGUUCGAGUCCCGUACGGACCG, the yeast fitness was 0.518.

The record behind these values is the RNAGym collection of RNA variant scans (doi:10.1126/science.aae0568).
